Assay results published in ChEMBL document CHEMBL2062385, “Bone-targeting glycol and NSAIDS ester prodrugs of rhein: synthesis, hydroxyapatite affinity, stability, anti-inflammatory, ulcerogenicity index and pharmacokinetics studies” (Eur J Med Chem, 2012).
Active and inactive are the calls of the source. The calls are words filed in the database; no cut-off is given here.

How the values were obtained:
[1] = AUC (0 to 9 hrs) in Sprague-Dawley rat at 5.26 mg/kg, po; format: ADME, organism-based; set-up: time < 9 hr, dose 5.26 mg/kg, route oral; settings: plasma
In short: (§1)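 SD rats of either sex (200 ± 20 g), six per group, dosed by gastric intubation after recovery from anesthesia. Arterial blood (~0.5 mL) drawn predose and at 0.17, 0.33, 0.5, 0.75, 1, 1.5, 2, 2.5, 3, 4, 5, 7 and 9 h. Plasma separated at once by centrifugation. Rhein in plasma measured by HPLC with diode-array detection.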

[2] = Cmax in Sprague-Dawley rat at 5.26 mg/kg, po; format: ADME, organism-based; set-up: dose 5.26 mg/kg, route oral; settings: in vivo; in short: as §1
[3] = Tmax in Sprague-Dawley rat at 5.26 mg/kg, po; format: ADME, organism-based; set-up: dose 5.26 mg/kg, route oral; settings: in vivo; in short: as §1
[4] = test system: Rattus norvegicus; test: MRT (0 to infinity) in Sprague-Dawley rat assessed as rhein at 10 mg/kg, po; format: ADME, organism-based; set-up: dose 10 mg/kg, route oral; settings: in vivo; in short: as §1
[5] = Half life in Sprague-Dawley rat at 5.26 mg/kg, po; format: ADME, organism-based; set-up: dose 5.26 mg/kg, route oral; settings: in vivo; in short: as §1
[6] = test system: Rattus norvegicus; test: MRT (0 to 9 hrs) in Sprague-Dawley rat assessed as rhein at 10 mg/kg, po; format: ADME, organism-based; set-up: dose 10 mg/kg, route oral; settings: in vivo; in short: as §1
[7] = test system: Rattus norvegicus; test: AUC (0 to infinity) in Sprague-Dawley rat assessed as rhein at 10 mg/kg, po; format: ADME, organism-based, Plasma; set-up: time infinity, dose 10 mg/kg, route oral; settings: in vivo; in short: as §1
[8] = test system: Rattus norvegicus; test: AUC (0 to 9 hrs) in Sprague-Dawley rat assessed as rhein at 10 mg/kg, po; format: ADME, organism-based, Plasma; set-up: time < 9 hr, dose 10 mg/kg, route oral; settings: in vivo; in short: as §1
[9] = test system: Rattus norvegicus; test: Cmax in Sprague-Dawley rat assessed as rhein at 10 mg/kg, po; format: ADME, organism-based; set-up: dose 10 mg/kg, route oral; settings: in vivo; in short: as §1
[10] = test system: Rattus norvegicus; test: Tmax in Sprague-Dawley rat assessed as rhein at 10 mg/kg, po; format: ADME, organism-based; set-up: dose 10 mg/kg, route oral; settings: in vivo; in short: as §1
[11] = test system: Rattus norvegicus; test: Half life in Sprague-Dawley rat assessed as rhein at 10 mg/kg, po; format: ADME, organism-based; set-up: dose 10 mg/kg, route oral; settings: in vivo; in short: as §1
[12] = Prodrug conversion at pH 1.2 assessed as hydrolysis up to 24 hrs by HPLC analysis; format: physicochemical; settings: buffer, pH 1.2, 24 h
In short: (§2)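 Prodrugs held at 37 °C for up to 24 h in phosphate-buffered saline adjusted to pH 1.2 or pH 7.4. Samples taken at set intervals. Released parent drugs quantified by C18 HPLC with methanol/0.1% H3PO4 90:10 (pH 2.3), 25 °C, 1.0 mL/min, 254 nm. Run in triplicate.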

[13] = test system: Hydroxyapatite; test: Binding affinity to bone mineral hydroxyapatite after 30 mins by RP-HPLC analysis
In short: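 Each compound (10 mL, 0.1 mmol/L in water) stirred vigorously with 20, 40 or 80 mg hydroxyapatite for 30 min. Then analysed by HPLC on C18 with methanol/0.1% H3PO4 90:10 (pH 2.3), 25 °C, 1.0 mL/min, 254 nm detection. n = 3.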

[14] = AUC (0 to infinity) in Sprague-Dawley rat at 5.26 mg/kg, po; format: ADME, organism-based; set-up: time infinity, dose 5.26 mg/kg, route oral; settings: plasma; in short: as §1
[15] = MRT (0 to 9 hrs) in Sprague-Dawley rat at 5.26 mg/kg, po; format: ADME, organism-based; set-up: dose 5.26 mg/kg, route oral; settings: in vivo; in short: as §1
[16] = MRT (0 to infinity) in Sprague-Dawley rat at 5.26 mg/kg, po; format: ADME, organism-based; set-up: dose 5.26 mg/kg, route oral; settings: in vivo; in short: as §1
[17] = test system: Mus musculus; test: Antiinflammatory activity in Kunming mouse assessed as inhibition of xylene-induced auricle tumefaction at 0.2 mmol/kg, po qd administered prior to challenge for 5 days measured 30 mins post challenge; format: functional
In short: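 Male Kunming mice (18-22 g), ten per group, dosed once daily for 5 days at 0.2 mmol/kg; controls got 0.9% NaCl. A 7 mm filter soaked in xylene was held on the right ear for 30 s, 1 h after the last dose. Mice were killed 30 min later and 7 mm ear punches taken. Inhibition = (1 − a/b)×100%, from tumefaction degree of control and test groups.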

[18] = Prodrug conversion at pH 7.4 assessed as hydrolysis up to 24 hrs by HPLC analysis; format: physicochemical; settings: buffer, pH 7.4, 24 h; in short: as §2
[19] = test system: Mus musculus; test: Ulcerogenic activity in Kunming mouse assessed as ulcer index at 1 mmol/kg, po measured after 4 hrs; format: toxicity, organism-based; settings: in vivo
In short: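 Kunming mice of either sex (18-22 g), ten per group, fasted from food and water for 24 h. Then given 1.0 mmol/kg orally as a suspension in 1% methylcellulose. Killed at 4 h; stomachs fixed 30 min in 10% formaldehyde, opened along the greater curvature and ulcers measured under a magnifier. Ulcer index = summed lesion length (mm) per stomach averaged over 10 animals.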

[20] = Tmax in Sprague-Dawley rat at 10 mg/kg, po; format: ADME, organism-based; set-up: dose 10 mg/kg, route oral; settings: in vivo; in short: as §1
[21] = Half life in Sprague-Dawley rat at 10 mg/kg, po; format: ADME, organism-based; set-up: dose 10 mg/kg, route oral; settings: in vivo; in short: as §1
[22] = MRT (0 to infinity) in Sprague-Dawley rat at 10 mg/kg, po; format: ADME, organism-based; set-up: dose 10 mg/kg, route oral; settings: in vivo; in short: as §1
[23] = MRT (0 to 9 hrs) in Sprague-Dawley rat at 10 mg/kg, po; format: ADME, organism-based; set-up: dose 10 mg/kg, route oral; settings: in vivo; in short: as §1
[24] = AUC (0 to infinity) in Sprague-Dawley rat at 10 mg/kg, po; format: ADME, organism-based; set-up: time infinity, dose 10 mg/kg, route oral; settings: plasma; in short: as §1
[25] = AUC (0 to 9 hrs) in Sprague-Dawley rat at 10 mg/kg, po; format: ADME, organism-based; set-up: time < 9 hr, dose 10 mg/kg, route oral; settings: plasma; in short: as §1
[26] = Cmax in Sprague-Dawley rat at 10 mg/kg, po; format: ADME, organism-based; set-up: dose 10 mg/kg, route oral; settings: in vivo; in short: as §1

Structure (SMILES) | Drug metabolism [12] | Activity [13] | Drug metabolism [18] | inhibition in vivo at 200 µmol/kg [17] | further results
O=C(O)c1cc(O)c2c(c1)C(=O)c1cccc(O)c1C2=O [RHEIN] | Active | Active | – | – | AUC(0-t) at 9 h [1]: 1170 ng·h/mL; Cmax [2]: 432 ng/mL; Tmax [3]: 2.04 h; MRT [4]: 5.699 h; half-life [5]: 1.24 h; MRT [6]: 4.291 h; AUC [7]: 1394 ng·h/mL; AUC [8]: 1178 ng·h/mL; Cmax [9]: 291 ng/mL; Tmax [10]: 2.917 h; t1/2 [11]: 2.771 h; AUC(0-inf) [14]: 1380 ng·h/mL; MRT last [15]: 2.92 h; MRT inf [16]: 3.78 h
COc1ccc2cc(C(C)C(=O)OCCOC(=O)c3cc(OC(C)=O)c4c(c3)C(=O)c3cccc(OC(C)=O)c3C4=O)ccc2c1 (stereo not given) | Active | Active | Active | 24.4% | –
COc1ccc2c(c1)c(CC(=O)OCCOC(=O)c1cc(OC(C)=O)c3c(c1)C(=O)c1cccc(OC(C)=O)c1C3=O)c(C)n2C(=O)c1ccc(Cl)cc1 | Active | Active | Active | 23.4% | –
CC(=O)Oc1cccc2c1C(=O)c1c(OC(C)=O)cc(C(=O)OCCO)cc1C2=O | Active | Active | Active | 16% | –
O=C(OCCO)c1cc(O)c2c(c1)C(=O)c1cccc(O)c1C2=O | Active | Active | Active | 13.9% | –
CC(C)Cc1ccc(C(C)C(=O)O)cc1 (stereo not given) [IBUPROFEN] | – | inactive | Active | 32% | UI [19]: 8.3
CC(=O)Oc1cccc2c1C(=O)c1c(OC(C)=O)cc(C(=O)OCCOCCOCCO)cc1C2=O | Active | Active | Active | 19.5% | –
CC(=O)Oc1ccccc1C(=O)OCCOC(=O)c1cc(O)c2c(c1)C(=O)c1cccc(O)c1C2=O | Active | Active | Active | 19.6% | –
CC(=O)Oc1cccc2c1C(=O)c1c(OC(C)=O)cc(C(=O)O)cc1C2=O [DIACEREIN] | – | Active | – | 29.2% | –
CC(=O)Oc1cccc2c1C(=O)c1c(OC(C)=O)cc(C(=O)OCCOCCO)cc1C2=O | Active | Active | Active | 15% | –
O=C(Cc1ccccc1Nc1c(Cl)cccc1Cl)OCCOC(=O)c1cc(O)c2c(c1)C(=O)c1cccc(O)c1C2=O | Active | Active | Active | 43.9% | –
CC(=O)Oc1cccc2c1C(=O)c1c(OC(C)=O)cc(C(=O)OCCOC(=O)Cc3ccccc3Nc3c(Cl)cccc3Cl)cc1C2=O | Active | Active | Active | 44% | –
O=C(O)Cc1ccccc1Nc1c(Cl)cccc1Cl [DICLOFENAC] | – | – | – | 41.9% | –
CC(=O)Oc1ccccc1C(=O)OCCOC(=O)c1cc(OC(C)=O)c2c(c1)C(=O)c1cccc(OC(C)=O)c1C2=O | Active | Active | Active | 19.9% | –

Second part, led by results:

Drug metabolism [12] | Activity [13] | Drug metabolism [18] | Structure (SMILES) | inhibition in vivo at 200 µmol/kg [17] | further results
Active | Active | Active | CC(=O)Oc1cccc2c1C(=O)c1c(OC(C)=O)cc(C(=O)OCCOC(=O)C(C)c3ccc(CC(C)C)cc3)cc1C2=O (stereo not given) | 35.2% | –
Active | Active | Active | O=C(OCCOCCO)c1cc(O)c2c(c1)C(=O)c1cccc(O)c1C2=O | 17.2% | –
Active | Active | Active | CC(C)Cc1ccc(C(C)C(=O)OCCOCCOC(=O)c2cc(O)c3c(c2)C(=O)c2cccc(O)c2C3=O)cc1 (stereo not given) | 32.7% | UI [19]: 5.8
Active | Active | Active | COc1ccc2cc(C(C)C(=O)OCCOC(=O)c3cc(O)c4c(c3)C(=O)c3cccc(O)c3C4=O)ccc2c1 (stereo not given) | 23.9% | Tmax [20]: 1.75 h; half-life [21]: 2.19 h; UI [19]: 5.8; MRT inf [22]: 4.23 h; MRT last [23]: 3.46 h; AUC(0-inf) [24]: 4860 ng·h/mL; AUC(0-t) at 9 h [25]: 4420 ng·h/mL; Cmax [26]: 1090 ng/mL
Active | Active | Active | CC(=O)Oc1cccc2c1C(=O)c1c(OC(C)=O)cc(C(=O)OCCOCCOCCOC(=O)C(C)c3ccc(CC(C)C)cc3)cc1C2=O (stereo not given) | 29.3% | –
Active | Active | Active | O=C(OCCOCCOCCO)c1cc(O)c2c(c1)C(=O)c1cccc(O)c1C2=O | 17.4% | –
Active | Active | Active | CC(C)Cc1ccc(C(C)C(=O)OCCOCCOCCOC(=O)c2cc(O)c3c(c2)C(=O)c2cccc(O)c2C3=O)cc1 (stereo not given) | 33.9% | UI [19]: 5.8
Active | Active | Active | CC(C)Cc1ccc(C(C)C(=O)OCCOC(=O)c2cc(O)c3c(c2)C(=O)c2cccc(O)c2C3=O)cc1 (stereo not given) | 41.2% | UI [19]: 5.8
Active | Active | Active | CC(=O)Oc1cccc2c1C(=O)c1c(OC(C)=O)cc(C(=O)OCCOCCOC(=O)C(C)c3ccc(CC(C)C)cc3)cc1C2=O (stereo not given) | 33% | –
